Measured values reported in ChEMBL document CHEMBL1154683, “Bis(dialkylaminethiocarbonyl)disulfides as potent and selective monoglyceride lipase inhibitors” (J Med Chem, 2009).
Numbering of substitutions follows the chain as printed. The source made the active and inactive calls. The calls are words filed in the database; no cut-off is given here.

Assays:
[1] = target: T1, Monoglyceride lipase (Homo sapiens) (UniProt Q99685); assay: Inhibition of human MGL activity using [3H]2-oleoylglycerol substrate at 10 uM by liquid scintillation counting
T1 sequence (whole entry): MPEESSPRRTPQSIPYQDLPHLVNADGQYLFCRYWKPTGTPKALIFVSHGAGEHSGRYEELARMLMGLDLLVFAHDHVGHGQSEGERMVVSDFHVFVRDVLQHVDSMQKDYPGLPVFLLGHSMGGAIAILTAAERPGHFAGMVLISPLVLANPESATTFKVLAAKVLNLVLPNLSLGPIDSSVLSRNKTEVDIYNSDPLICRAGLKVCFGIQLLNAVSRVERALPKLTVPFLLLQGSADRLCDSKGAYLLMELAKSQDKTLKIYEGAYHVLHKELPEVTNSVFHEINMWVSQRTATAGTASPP
In short: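 Single-point screen on recombinant human MGL at 10 μM, with a parallel screen at 100 μM.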

[2] = target: T2, Monoglyceride lipase (Homo sapiens, UniProt Q99685); assay: Inhibition of human MGL activity using [3H]2-oleoylglycerol substrate by liquid scintillation counting
T2 sequence (Q99685 whole entry): T1 sequence (whole entry)
In short: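 Recombinant human MGL was used, and inhibition was expressed as pIC50.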

[3] = target: T3, Fatty-acid amide hydrolase 1 (Homo sapiens, UniProt O00519); assay: Inhibition of human recombinant FAAH-maltose binding protein
T3 sequence (O00519 whole entry): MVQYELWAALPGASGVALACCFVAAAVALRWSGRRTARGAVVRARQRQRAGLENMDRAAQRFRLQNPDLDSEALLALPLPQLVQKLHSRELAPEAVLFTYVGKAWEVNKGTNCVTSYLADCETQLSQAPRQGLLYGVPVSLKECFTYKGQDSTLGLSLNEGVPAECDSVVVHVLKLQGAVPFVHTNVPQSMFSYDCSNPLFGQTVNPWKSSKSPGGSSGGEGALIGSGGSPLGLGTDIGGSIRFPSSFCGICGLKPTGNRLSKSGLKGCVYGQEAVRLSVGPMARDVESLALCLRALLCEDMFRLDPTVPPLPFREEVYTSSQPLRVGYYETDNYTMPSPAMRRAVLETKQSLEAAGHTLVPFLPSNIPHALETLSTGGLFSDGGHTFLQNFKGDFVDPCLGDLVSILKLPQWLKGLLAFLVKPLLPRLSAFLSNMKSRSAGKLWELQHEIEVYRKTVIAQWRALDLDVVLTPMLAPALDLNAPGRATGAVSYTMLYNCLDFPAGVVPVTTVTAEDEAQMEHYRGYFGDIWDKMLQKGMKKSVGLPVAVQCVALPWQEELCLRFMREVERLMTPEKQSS

[4] = species: Homo sapiens; assay: Selectivity ratio for human MGL activity to human recombinant FAAH
[5] = target: T1, Monoglyceride lipase (Homo sapiens); assay: Inhibition of human MGL activity using [3H]2-oleoylglycerol substrate at 10 nM measured upto 1 hr by high dilution reversibility assay
In short: (§1)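 Recombinant human MGL preincubated with inhibitor at 30, 10 or 3 μM, then diluted 300-fold before substrate addition, giving 100, 33.3 and 10 nM during the activity read. Activity was followed up to 1 h postdilution and compared with a DMSO-preincubated control.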

[6] = target: T1, Monoglyceride lipase (Homo sapiens); assay: Inhibition of human MGL activity using [3H]2-oleoylglycerol substrate assessed as reversible enzyme activity in presence of 1,4-dithio-DL-threitol
In short: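 Recombinant human MGL incubated with inhibitor to allow disulfide bond formation. DTT (10^-2 M) was then added before substrate addition and the MGL activity read.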

[7] = target: Monoglyceride lipase (Homo sapiens, UniProt Q99685, C208A); assay: Inhibition of human MGL C208A mutant using [3H]2-oleoylglycerol substrate
[8] = target: Monoglyceride lipase (Homo sapiens, UniProt Q99685, C242A); assay: Inhibition of human MGL C242A mutant using [3H]2-oleoylglycerol substrate
[9] = tested on: T4, Monoglyceride lipase (Homo sapiens), Q99685 [C208A,C242A]; assay: Inhibition of human MGL C208A/C242A double mutant using [3H]2-oleoylglycerol substrate
T4 sequence (whole entry): T1 sequence (whole entry) with C208A, C242A

[10] = target: T5, Aldehyde dehydrogenase, mitochondrial (Rattus norvegicus, UniProt P11884); assay: Inhibition of recombinant rat ALDH activity in liver mitochondria
T5 sequence (P11884 whole entry): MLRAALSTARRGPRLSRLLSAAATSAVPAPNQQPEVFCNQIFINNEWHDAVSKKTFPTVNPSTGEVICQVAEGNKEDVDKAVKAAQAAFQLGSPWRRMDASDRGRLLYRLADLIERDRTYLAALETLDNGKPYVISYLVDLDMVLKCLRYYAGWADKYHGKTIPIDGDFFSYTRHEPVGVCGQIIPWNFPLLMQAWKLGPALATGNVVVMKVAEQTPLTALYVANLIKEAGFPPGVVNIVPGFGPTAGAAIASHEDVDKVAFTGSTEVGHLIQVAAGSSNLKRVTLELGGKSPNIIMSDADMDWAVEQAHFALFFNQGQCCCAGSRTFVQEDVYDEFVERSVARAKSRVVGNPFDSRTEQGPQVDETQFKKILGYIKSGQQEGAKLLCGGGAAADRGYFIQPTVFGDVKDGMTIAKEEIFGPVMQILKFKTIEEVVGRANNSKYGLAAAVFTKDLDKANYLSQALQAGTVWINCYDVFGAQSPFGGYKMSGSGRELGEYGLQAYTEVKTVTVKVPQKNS

[11] = target: T1, Monoglyceride lipase (Homo sapiens); assay: Inhibition of human MGL activity using [3H]2-oleoylglycerol substrate at 100 nM measured upto 1 hr by high dilution reversibility assay; in short: as §1
[12] = target: T1, Monoglyceride lipase (Homo sapiens); assay: Inhibition of human MGL activity using [3H]2-oleoylglycerol substrate at 33.3 nM measured upto 1 hr by high dilution reversibility assay; in short: as §1

Sequence of Monoglyceride lipase (Homo sapiens, UniProt Q99685, C242A) (Q99685 whole entry C242A): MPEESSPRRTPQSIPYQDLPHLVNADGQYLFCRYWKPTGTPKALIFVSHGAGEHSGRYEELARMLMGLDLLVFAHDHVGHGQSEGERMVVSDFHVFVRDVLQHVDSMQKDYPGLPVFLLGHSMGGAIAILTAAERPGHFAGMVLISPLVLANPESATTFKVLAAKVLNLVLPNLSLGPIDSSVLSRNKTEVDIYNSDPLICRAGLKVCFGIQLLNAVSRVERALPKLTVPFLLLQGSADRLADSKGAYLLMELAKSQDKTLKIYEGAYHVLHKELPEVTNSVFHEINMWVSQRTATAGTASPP
Sequence of Monoglyceride lipase (Homo sapiens, UniProt Q99685, C208A) (Q99685 whole entry C208A): as the sequence (Q99685 whole entry C242A) above, with C208A, A242C counted along it

Row | SMILES | inhibition [1] [%] | IC50 [2] [µM] | IC50 [3] [µM] | also measured
1 | S=C(SCSC(=S)N1CCOCC1)N1CCOCC1 | > 50 | 102 | > 1000 | –
2 | C1CCN(SSN2CCCCC2)CC1 | > 50 | 9.55 | > 1000 | –
3 | CCN(CC)SSN(CC)CC | > 50 | 7.94 | > 1000 | –
4 | S=C(SSC(=S)N1CCCC1)N1CCCC1 [BIS(PYRROLIDINYLTHIOCARBONYL)DISULFIDE] | > 50 | 0.912 | > 1000 | –
5 | CCCCC/C=C\C/C=C\C/C=C\C/C=C\CCCC(=O)C(F)(F)F [ARACHIDONYL TRIFLUOROMETHYLKETONE] | – | 6.46 | 0.0123 | Selectivity ratio [4]: 0.002
6 | CN1CCN(C(=S)SCSC(=S)N2CCN(C)CC2)CC1 | > 50 | 95.5 | > 1000 | –
7 | S=C(SSC(=S)N1CCCc2ccccc21)N1CCCc2ccccc21 | > 50 | 0.741 | > 1000 | –
8 | CN(C)C(=O)n1nnnc1Cc1ccc(-c2ccccc2)cc1 | – | 0.055 | – | –
9 | CN(C)C(=S)SC(=S)N(C)C [BIS(DIMETHYLAMINETHIOCARBONYL)MONOSULFIDE] | > 50 | 12.3 | > 1000 | –
10 | CN(C)C(=S)SC(=S)N1CCOCC1 | > 50 | 6.46 | > 1000 | –
11 | CCCCCCCCCCCCCCCCN(CC)C(=S)SSC(=S)N(CC)CCCCCCCCCCCCCC | > 50 | 10.5 | > 1000 | –
12 | CC1CCCC(C)N1C(=S)SSC(=S)N1C(C)CCCC1C (centres undefined) | > 50 | 0.479 | > 1000 | –
13 | CCN(Cc1ccccc1)C(=S)SSC(=S)N(CC)Cc1ccccc1 | > 50 | 4.07 | > 1000 | –
14 | CN(C)C(=S)SSC(=S)N(C)C [THIRAM] | > 50 | 0.977 | 44.7 | Selectivity ratio [4]: 45
15 | S=C(SSC(=S)N1CCSCC1)N1CCSCC1 | > 50 | 0.316 | 25.1 | –
16 | CCN(CC)C(=O)CSC(=S)N(CC)CC [(DIETHYLCARBAMOYL)METHYLENE DIETHYLCARBAMODITHIOATE] | > 50 | 631 | > 1000 | –
17 | S=C(SSC(=S)N1CCC(Cc2ccccc2)CC1)N1CCC(Cc2ccccc2)CC1 | > 50 | 6.92 | > 1000 | –
18 | CCCCC/C=C\C/C=C\C/C=C\C/C=C\CCCCN1C(=O)CCC1=O | – | 1.12 | 2.19 | Selectivity ratio [4]: 1.95
19 | CC1CCN(C(=S)SSC(=S)N2CCC(C)CC2)CC1 | > 50 | 0.269 | > 1000 | –
20 | CN1CCN(C(=S)SSC(=S)N2CCN(C)CC2)CC1 | > 50 | 0.11 | 200 | Activity [5]: Active; Activity [6]: Active; IC50 [7]: 8.32 µM; IC50 [8]: 0.302 µM; Activity [9]: inactive; IC50 [10]: 15.8 µM; Activity [11]: Active; Activity [12]: Active
21 | CN(C(=S)SSC(=S)N(C)c1ccccc1)c1ccccc1 | > 50 | 0.741 | 33.9 | –

Row | SMILES | inhibition [1] [%] | IC50 [2] [µM] | IC50 [3] [µM] | also measured
22 | S=C(CSC(=S)N1CCOCC1)N1CCOCC1 | > 50 | 15.5 | > 1000 | –
23 | S=C(SSC(=S)N1CCN(Cc2ccccc2)CC1)N1CCN(Cc2ccccc2)CC1 | > 50 | 5.01 | 170 | –
24 | CN(C(=S)SSC(=S)N(C)C1CCCCC1)C1CCCCC1 | > 50 | 0.141 | 4.79 | –
25 | CSC(=S)N1CCOCC1 | > 50 | > 1000 | > 1000 | –
26 | C1CN(SSN2CCOCC2)CCO1 [DITHIODIMORPHOLINE] | > 50 | 11.2 | > 1000 | –
27 | S=C(SSC(=S)N1CCN(c2ccccc2)CC1)N1CCN(c2ccccc2)CC1 | > 50 | 0.49 | 135 | –
28 | CCN(CC)C(=S)SSC(=S)N(CC)CC | > 50 | 1.26 | 363 | –
29 | CCN(CC)C(=S)SCSC(=S)N(CC)CC | > 50 | 20.9 | > 1000 | –
30 | CN(Cc1ccccc1)C(=S)SSC(=S)N(C)Cc1ccccc1 | > 50 | 0.437 | > 1000 | –
31 | S=C(SSC(=S)N1CCCCCC1)N1CCCCCC1 | > 50 | 0.813 | > 1000 | –
32 | S=C(SSC(=S)N(Cc1ccccc1)Cc1ccccc1)N(Cc1ccccc1)Cc1ccccc1 [BIS(DIBENZYLAMINETHIOCARBONYL)DISULFIDE] | > 50 | 9.55 | > 1000 | –
33 | S=C(SSC(=S)N1CCCCC1)N1CCCCC1 [BIS(PIPERIDINYLTHIOCARBONYL)DISULFIDE] | > 50 | 0.316 | > 1000 | –
34 | S=C(SSC(=S)N1CCN(C2CCCCC2)CC1)N1CCN(C2CCCCC2)CC1 | > 50 | 0.166 | > 1000 | –
35 | O=C(Nc1cccc(-c2ccccc2)c1)OC1CCCCC1 | – | 10 | 5.75 | Selectivity ratio [4]: 0.57
36 | S=C(SSC(=S)N1CCOCC1)N1CCOCC1 | > 50 | 0.219 | 79.4 | –
37 | CCN(CC)C(=S)CSC(=S)N(CC)CC [(DIETHYLTHIOCARBAMOYL)METHYLENE DIETHYLCARBAMODITHIOATE] | > 50 | 19.1 | > 1000 | –
38 | COc1nn(-c2ccc(NC(=O)OCc3ccccc3)c(C)c2)c(=O)o1 | – | 0.0204 | 0.0776 | Selectivity ratio [4]: 3
39 | CCN(CC)C(=S)SC [METHYLDIETHYL CARBAMODITHIOATE] | – | > 1000 | > 1000 | –
40 | S=C(SSC(=S)N1CCc2ccccc2C1)N1CCc2ccccc2C1 | > 50 | 0.347 | > 1000 | –
41 | O=C(CSC(=S)N1CCOCC1)N1CCOCC1 | > 50 | 219 | > 1000 | –
